Experimental data from article PMC8923172 (Antimicrobial Agents and Chemotherapy, 2022).
Marks after values point to notes of the source that are not given here. Residues, ends and D or L forms follow the SMILES beside them.

Assays:
[1] = Serum biochemistry of cynomolgus monkeys at the end of treatment; format: in vivo; settings: male, median (IQR)
Outline: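 GLP 10-day study in male and female cynomolgus monkeys (n = 3-5/sex/group) dosed once daily with 0 (placebo), 5, 10 or 15 mg/kg test compound by i.v. infusion over 60 ± 5 min. Hematology, serum chemistry and coagulation were taken at end of treatment and reported as median (IQR). Dose groups were compared by Kruskal-Wallis with Dunn's multiple comparison test.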

[2] = Single- and multiple-dose i.v. pharmacokinetics in cynomolgus monkeys; format: in vivo, cynomolgus monkeys (Macaca fascicularis); settings: for Cmax: 1-h i.v. infusion; for Cmax / AUC0-∞ / AUCτ / CL / λz / Vss / MRT: mean (SD); for MRT: MRTinf
[3] = both, cynomolgus monkey, plasma, iv, 15 mg/kg/day

CC[C@H](C)[C@@H]1NC(=O)[C@@H]2CSSC[C@H](NC(=O)[C@H](CCCNC(=N)N)NC(=O)[C@@H]3CSSC[C@H](NC1=O)C(=O)N[C@@H]([C@@H](C)O)C(=O)N[C@@H](CCCNC(=N)N)C(=O)NCC(=O)N[C@@H](Cc1ccccc1)C(=O)N3)C(=O)N[C@@H](CC(C)C)C(=O)N[C@H]1CSSC[C@H](NC(=O)[C@H](C(C)C)NC(=O)CNC(=O)[C@H](CCCNC(=N)N)NC(=O)[C@H](CCCNC(=N)N)NC1=O)C(=O)N[C@@H](CCCNC(=N)N)C(=O)N2 [RTD-1, Rhesus theta (θ) defensin-1] (HELM PEPTIDE1{G.F.C.R.C.L.C.R.R.G.V.C.R.C.I.C.T.R}$PEPTIDE1,PEPTIDE1,3:R3-16:R3|PEPTIDE1,PEPTIDE1,5:R3-14:R3|PEPTIDE1,PEPTIDE1,7:R3-12:R3|PEPTIDE1,PEPTIDE1,1:R1-18:R2$$$V2.0)
Chloride ([1]; 10 mg/kg/day): 110.0 (1.5) mmol/L | Cholesterol ([1]; 10 mg/kg/day): 99.0 (16.5) mg/dL | Creatinine ([1]; 10 mg/kg/day): 0.6 (0.1) mg/dL | GGT ([1]; 10 mg/kg/day): 119.0 (32.5) U/L | Globulin ([1]; 10 mg/kg/day): 2.9 (0.4) g/dL | Glucose ([1]; 10 mg/kg/day): 71.0 (23.0) mg/dL | Phos ([1]; 10 mg/kg/day): 5.4 (0.8) mg/dL | Potassium ([1]; 10 mg/kg/day): 5.9 (0.9) mmol/L | Sodium ([1]; 10 mg/kg/day): 150.0 (3.0) mmol/L | T-Bil ([1]; 10 mg/kg/day): 0.3 (0.0) mg/dL | TP ([1]; 10 mg/kg/day): 7.5 (0.5) g/dL | Triglycerides ([1]; 10 mg/kg/day): 32.0 (6.0) mg/dL | Urea N ([1]; 10 mg/kg/day): 20.0 (3.5) mg/dL | A/G ([1]; 15 mg/kg/day): 1.6 (0.2) | ALP ([1]; 15 mg/kg/day): 957.0 (638.0) U/L | ALT ([1]; 15 mg/kg/day): 88.0 (17.0) U/L | AST ([1]; 15 mg/kg/day): 103.0 (40.0) U/L | Albumin ([1]; 15 mg/kg/day): 4.4 (0.2) g/dL | CK ([1]; 15 mg/kg/day): 518.0 (1,392.0) U/L | Calcium ([1]; 15 mg/kg/day): 10.1 (0.3) mg/dL | Chloride ([1]; 15 mg/kg/day): 112.0 (1.0) mmol/L | Cholesterol ([1]; 15 mg/kg/day): 105.0 (50.0) mg/dL | Creatinine ([1]; 15 mg/kg/day): 0.6 (0.1) mg/dL | GGT ([1]; 15 mg/kg/day): 101.0 (6.0) U/L | Globulin ([1]; 15 mg/kg/day): 2.9 (0.5) g/dL | Glucose ([1]; 15 mg/kg/day): 67.0 (5.0) mg/dL | Phos ([1]; 15 mg/kg/day): 5.2 (0.6) mg/dL | Potassium ([1]; 15 mg/kg/day): 5.8 (0.6) mmol/L | Sodium ([1]; 15 mg/kg/day): 149.0 (2.0) mmol/L | T-Bil ([1]; 15 mg/kg/day): 0.2 (0.2) mg/dL | TP ([1]; 15 mg/kg/day): 7.5 (0.8) g/dL | Triglycerides ([1]; 15 mg/kg/day): 78.0 (52.0) mg/dL | Urea N ([1]; 15 mg/kg/day): 15.0 (2.0) mg/dL | Cmax ([2]; 0.3 mg/kg Day 1, n=2): 582 (109) ng/mL | AUC0-∞ ([2]; 0.3 mg/kg Day 1, n=2): 617 (137) ng · h/mL | AUCτ ([2]; 0.3 mg/kg Day 1, n=2): 591 (145) ng · h/mL | CL ([2]; 0.3 mg/kg Day 1, n=2): 498 (111) mL/h/kg | λz ([2]; 0.3 mg/kg Day 1, n=2): 0.523 (0.119) h^−1 | Cmax ([2]; 1 mg/kg Day 1, n=2): 2,560 (820) ng/mL | AUC0-∞ ([2]; 1 mg/kg Day 1, n=2): 3,875 (973) ng · h/mL | AUCτ ([2]; 1 mg/kg Day 1, n=2): 3,818 (961) ng · h/mL | CL ([2]; 1 mg/kg Day 1, n=2): 266 (66.9) mL/h/kg | λz ([2]; 1 mg/kg Day 1, n=2): 0.251 (0.035) h^−1 | AUCτ ([2]; 3 mg/kg Day 1, n=2): 10,334 (2,239) ng · h/mL | λz ([2]; 3 mg/kg Day 1, n=2): 0.078 (0.017) h^−1 | Cmax ([2]; 5 mg/kg Day 1, n=6): 10,700 (2,455) ng/mL | AUCτ ([2]; 5 mg/kg Day 1, n=6): 27,160 (4,286) ng · h/mL | λz ([2]; 5 mg/kg Day 1, n=6): 0.323 (0.016) h^−1 | AUCτ ([2]; 5 mg/kg Day 10, n=6): 38,936 (9,829) ng · h/mL | CL ([2]; 5 mg/kg Day 10, n=6): 136 (36.5)# mL/h/kg | λz ([2]; 5 mg/kg Day 10, n=6): 0.157 (0.009)# h^−1 | accumulation: mean AUCτ day 10 vs mean AUC0-∞ day 1 ([2]; 5 mg/kg/day): approximately 1.4 fold | Cmax ([2]; 10 mg/kg Day 1, n=8): 26,675 (8,240) ng/mL | AUCτ ([2]; 10 mg/kg Day 1, n=8): 76,083 (23,562) ng · h/mL | CL ([2]; 10 mg/kg Day 1, n=8): 143 (48.2)* mL/h/kg | λz ([2]; 10 mg/kg Day 1, n=8): 0.192 (0.034)* h^−1 | AUCτ ([2]; 10 mg/kg Day 10, n=6): 117,529 (26,077) ng · h/mL | CL ([2]; 10 mg/kg Day 10, n=6): 88.5 (18.5)* mL/h/kg | Vss ([2]; 10 mg/kg Day 10, n=6): 624 (88.2) mL/kg | λz ([2]; 10 mg/kg Day 10, n=6): 0.120 (0.018)* h^−1 | accumulation: mean AUCτ day 10 vs mean AUC0-∞ day 1 ([2]; 10 mg/kg/day): ~1.5 fold | Cmax ([2]; 15 mg/kg Day 1, n=12): 46,458 (15,247)† ng/mL | AUCτ ([2]; 15 mg/kg Day 1, n=12): 138,135 (34,942) ng · h/mL | CL ([2]; 15 mg/kg Day 1, n=12): 114 (25.7) mL/h/kg | Vss ([2]; 15 mg/kg Day 1, n=12): 629 (176)† mL/kg | λz ([2]; 15 mg/kg Day 1, n=12): 0.149 (0.019)† h^−1 | AUCτ ([2]; 15 mg/kg Day 4, n=2): 139,595 (2,366) ng · h/mL | λz ([2]; 15 mg/kg Day 4, n=2): 0.072 (0.020) h^−1 | AUCτ ([2]; 15 mg/kg Day 7, n=2): 154,149 (12,406) ng · h/mL | λz ([2]; 15 mg/kg Day 7, n=2): 0.071 (0.017) h^−1 | Cmax ([2]; 15 mg/kg Day 10, n=9): 32,233 (13,933)† ng/mL | AUCτ ([2]; 15 mg/kg Day 10, n=9): 173,315 (67,934) ng · h/mL | Vss ([2]; 15 mg/kg Day 10, n=9): 1,139 (411)† mL/kg | λz ([2]; 15 mg/kg Day 10, n=9): 0.078 (0.020)† h^−1 | MRT ([2]; both, cynomolgus monkey, plasma, iv, 0.3 mg/kg, 0.3 mg/kg Day 1, n=2): 1.24 h | MRT ([2]; both, cynomolgus monkey, plasma, iv, 1 mg/kg, 1 mg/kg Day 1, n=2): 1.82 h | MRT ([2]; both, cynomolgus monkey, plasma, iv, 3 mg/kg, 3 mg/kg Day 1, n=2): 4.3 h | MRT ([2]; both, cynomolgus monkey, plasma, iv, 5 mg/kg, 5 mg/kg Day 1, n=6): 2.94 h | MRT ([2]; both, cynomolgus monkey, plasma, iv, 5 mg/kg, 5 mg/kg Day 10, n=6): 4.84 h | MRT ([2]; both, cynomolgus monkey, plasma, iv, 10 mg/kg, 10 mg/kg Day 1, n=8): 4.4 h | MRT ([2]; both, cynomolgus monkey, plasma, iv, 10 mg/kg, 10 mg/kg Day 10, n=6): 7.2 h | MRT ([2]; both, cynomolgus monkey, plasma, iv, 15 mg/kg, 15 mg/kg Day 1, n=12): 5.48 h | MRT ([2]; both, cynomolgus monkey, plasma, iv, 15 mg/kg, 15 mg/kg Day 4, n=2): 11.8 h | MRT ([2]; both, cynomolgus monkey, plasma, iv, 15 mg/kg, 15 mg/kg Day 7, n=2): 12.3 h | MRT ([2]; both, cynomolgus monkey, plasma, iv, 15 mg/kg, 15 mg/kg Day 10, n=9): 12 h | level at 288 h [2, 3]: 537 ng/mL | level at 576 h [2, 3]: 12.5 ng/mL | time plasma concentrations detectable post-end of infusion ([2]; single dose of 0.3 or 1 mg/kg): up to 12 h
